Assays:
Oxoeicosanoid receptor 1 [1] = molecular target: T1, Oxoeicosanoid receptor 1 (Homo sapiens, UniProt Q8TDS5); assay: Antagonist activity at OXE receptor in human neutrophils assessed as inhibition of 5-oxo-ETE-induced calcium mobilization incubated for 2 mins followed by 5-oxo-ETE addition by fluorescence assay; type: functional
In short: (§1)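 Human neutrophils were isolated from healthy donors by dextran sedimentation and Ficoll-Paque centrifugation, then loaded with indo-1. Fluorescence was read at 37 °C in a stirred cuvette. Antagonist was added at various concentrations; 2 min later 5-oxo-ETE (10 nM) was added. Digitonin (final 0.1%) followed 1 min later to give maximal fluorescence.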

[2] = Tmax in cynomolgus monkey plasma at 30 mg/kg administered via oral gavage by RP-HPLC analysis; type: ADME, organism-based, Macaca fascicularis
In short: (§2)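 Female cynomolgus monkeys (2.5–3.5 kg). Compound dissolved in EtOH at 75 mg/mL, diluted in 10 volumes of 20 mM NaHCO3 pH 8.0 (9.1% EtOH) and given by oral gavage; 4.4 mL/kg for 30 mg/kg, 2.2 mL/kg for lower doses. Blood drawn into heparin pre-dose and at 0.5, 1, 2, 4, 8, 12, 24 h, sometimes 3 and 7 days. Plasma diluted with 2 volumes MeOH plus internal standard, then RP-HPLC.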

[3] = Cmax in cynomolgus monkey plasma at 30 mg/kg administered via oral gavage by RP-HPLC analysis; type: ADME, organism-based, Macaca fascicularis; design: dose 30 mg/kg, route oral; in short: as §2
[4] = Plasma concentration in cynomolgus monkey at 30 mg/kg administered as oral gavage measured after 1 hr by RP-HPLC analysis; type: ADME, organism-based, Macaca fascicularis; in short: as §2
[5] = Plasma concentration in cynomolgus monkey at 30 mg/kg administered as oral gavage measured after 8 hrs by RP-HPLC analysis; type: ADME, organism-based, Macaca fascicularis; in short: as §2
[6] = AUC (0 to 24 hrs) in cynomolgus monkey plasma at 30 mg/kg administered via oral gavage by RP-HPLC analysis; type: ADME, organism-based, Macaca fascicularis; design: dose 30 mg/kg, time < 24 hr, route oral; in short: as §2
[7] = Half life in cynomolgus monkey plasma at 30 mg/kg administered via oral gavage by RP-HPLC analysis; type: ADME, organism-based, Macaca fascicularis; in short: as §2
Oxoeicosanoid receptor 1 [8] = molecular target: T1, Oxoeicosanoid receptor 1; assay: Antagonist activity at OXE receptor in human neutrophils assessed as inhibition of 5-oxo-ETE-induced calcium mobilization incubated for 2 mins followed by 5-oxo-ETE addition measured after 1 min by fluorescence assay; type: functional; in short: as §1
[9] = Plasma concentration in cynomolgus monkey at 30 mg/kg administered via oral gavage after 7 days by RP-HPLC analysis; type: ADME, organism-based, Macaca fascicularis; in short: as §2
[10] = Plasma concentration in cynomolgus monkey at 30 mg/kg administered via oral gavage after 3 days by RP-HPLC analysis; type: ADME, organism-based, Macaca fascicularis; in short: as §2
[11] = Drug level in cynomolgus monkey plasma treated with 30 mg/kg 5-(5-Chloro-1-methyl-2-(6-phenylhexyl)-1H-indol-3-yl)-3-methyl-5-oxopentanoic Acid administered via oral gavage assessed as compound formation after 12 hrs by RP-HPLC analysis; type: ADME, organism-based, Macaca fascicularis; details: in vivo
In short: (§3)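 Monkeys received 30 mg/kg by oral gavage in EtOH/20 mM NaHCO3 pH 8.0 vehicle. A plasma extract taken 12 h later was run by RP-HPLC on a C18 column (4 µm, 3.9 x 150 mm) with a 15-min gradient of 70–100% MeOH in H2O, both containing 0.02% HOAc. The tetramethylene analog served as internal standard.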

[12] = Cmax in cynomolgus monkey plasma at 15 mg/kg administered via oral gavage by RP-HPLC analysis; type: ADME, organism-based, Macaca fascicularis; design: dose 15 mg/kg, route oral
[13] = Half life in cynomolgus monkey plasma at 10 mg/kg administered via oral gavage by RP-HPLC analysis; type: ADME, organism-based, Macaca fascicularis; in short: as §2
[14] = AUC (0 to 24 hrs) in cynomolgus monkey plasma at 2 mg/kg administered via oral gavage by RP-HPLC analysis; type: ADME, organism-based, Macaca fascicularis; design: dose 2 mg/kg, time < 24 hr, route oral; in short: as §2
[15] = Cmax in cynomolgus monkey plasma at 10 mg/kg administered via oral gavage by RP-HPLC analysis; type: ADME, organism-based, Macaca fascicularis; design: dose 10 mg/kg, route oral; in short: as §2
[16] = Half life in cynomolgus monkey plasma at 2 mg/kg administered via oral gavage by RP-HPLC analysis; type: ADME, organism-based, Macaca fascicularis; in short: as §2
[17] = Cmax in cynomolgus monkey plasma at 5 mg/kg administered via oral gavage by RP-HPLC analysis; type: ADME, organism-based, Macaca fascicularis; design: dose 5 mg/kg, route oral; in short: as §2
[18] = AUC (0 to 24 hrs) in cynomolgus monkey plasma at 1 mg/kg administered via oral gavage by RP-HPLC analysis; type: ADME, organism-based, Macaca fascicularis; design: time < 24 hr, dose 1 mg/kg, route oral; in short: as §2
[19] = AUC (0 to 24 hrs) in cynomolgus monkey plasma at 15 mg/kg administered via oral gavage by RP-HPLC analysis; type: ADME, organism-based, Macaca fascicularis; design: time < 24 hr, dose 15 mg/kg, route oral
[20] = AUC (0 to 24 hrs) in cynomolgus monkey plasma at 10 mg/kg administered via oral gavage by RP-HPLC analysis; type: ADME, organism-based, Macaca fascicularis; design: time < 24 hr, dose 10 mg/kg, route oral; in short: as §2
[21] = Plasma concentration in cynomolgus monkey at 30 mg/kg administered via oral gavage after 24 hrs by chiral-HPLC analysis; type: ADME, organism-based, Macaca fascicularis
In short: (§4)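 After oral gavage of racemate at 30 mg/kg, plasma C025 or its metabolite was isolated by RP-HPLC, then run by chiral HPLC on Cellulose-1 at 2 ml/min and 30 °C. Mobile phase was hexane/MeOH/HOAc 97.5:2.5:0.1 for parent and 97:3:0.1 for metabolite. Samples were taken at 4 h and 24 h; n=2 for enantiomer levels.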

[22] = Cmax in cynomolgus monkey plasma at 1 mg/kg administered via oral gavage by RP-HPLC analysis; type: ADME, organism-based, Macaca fascicularis; design: dose 1 mg/kg, route oral; in short: as §2
[23] = AUC (0 to 24 hrs) in cynomolgus monkey plasma at 5 mg/kg administered via oral gavage by RP-HPLC analysis; type: ADME, organism-based, Macaca fascicularis; design: dose 5 mg/kg, time < 24 hr, route oral; in short: as §2
[24] = Drug metabolism in cynomolgus monkey plasma at 30 mg/kg administered via oral gavage assessed as metabolite (R)-5-(5-Chloro-2-((S)-1-hydroxy-6-phenylhexyl)-1-methyl-1Hindol-3-yl)-3-methyl-5-oxopentanoic acid formation after 4 hrs by chiral-HPLC analysis; type: ADME, organism-based, Macaca fascicularis; details: in vivo; in short: as §4
[25] = Tmax in cynomolgus monkey plasma at 2 mg/kg administered via oral gavage by RP-HPLC analysis; type: ADME, organism-based, Macaca fascicularis; in short: as §2
[26] = Tmax in cynomolgus monkey plasma at 1 mg/kg administered via oral gavage by RP-HPLC analysis; type: ADME, organism-based, Macaca fascicularis; in short: as §2
[27] = Tmax in cynomolgus monkey plasma at 5 mg/kg administered via oral gavage by RP-HPLC analysis; type: ADME, organism-based, Macaca fascicularis; in short: as §2
[28] = Half life in cynomolgus monkey plasma at 1 mg/kg administered via oral gavage by RP-HPLC analysis; type: ADME, organism-based, Macaca fascicularis; in short: as §2
[29] = Tmax in cynomolgus monkey plasma at 10 mg/kg administered via oral gavage by RP-HPLC analysis; type: ADME, organism-based, Macaca fascicularis; in short: as §2
[30] = Half life in cynomolgus monkey plasma at 15 mg/kg administered via oral gavage by RP-HPLC analysis; type: ADME, organism-based, Macaca fascicularis
[31] = Cmax in cynomolgus monkey plasma at 2 mg/kg administered via oral gavage by RP-HPLC analysis; type: ADME, organism-based, Macaca fascicularis; design: dose 2 mg/kg, route oral; in short: as §2
[32] = Tmax in cynomolgus monkey plasma at 15 mg/kg administered via oral gavage by RP-HPLC analysis; type: ADME, organism-based, Macaca fascicularis
[33] = Half life in cynomolgus monkey plasma at 5 mg/kg administered via oral gavage by RP-HPLC analysis; type: ADME, organism-based, Macaca fascicularis; in short: as §2
[34] = Drug metabolism in cynomolgus monkey plasma at 30 mg/kg administered via oral gavage assessed as metabolite (S)-5-(5-Chloro-2-((S)-1-hydroxy-6-phenylhexyl)-1-methyl-1Hindol-3-yl)-3-methyl-5-oxopentanoic acid formation after 24 hrs by chiral-HPLC analysis; type: ADME, organism-based, Macaca fascicularis; details: in vivo; in short: as §4
[35] = Drug metabolism in cynomolgus monkey plasma at 30 mg/kg administered via oral gavage assessed as phenylpentamethylene side chain modification after 12 hrs by RP-HPLC analysis; type: ADME, organism-based, Macaca fascicularis; details: in vivo; in short: as §3
[36] = Drug metabolism in cynomolgus monkey plasma at 30 mg/kg administered via oral gavage assessed as metabolite (S)-5-(5-Chloro-2-((S)-1-hydroxy-6-phenylhexyl)-1-methyl-1Hindol-3-yl)-3-methyl-5-oxopentanoic acid formation after 12 hrs by RP-HPLC analysis; type: ADME, organism-based, Macaca fascicularis; details: in vivo; in short: as §3

T1 sequence (Q8TDS5 whole entry): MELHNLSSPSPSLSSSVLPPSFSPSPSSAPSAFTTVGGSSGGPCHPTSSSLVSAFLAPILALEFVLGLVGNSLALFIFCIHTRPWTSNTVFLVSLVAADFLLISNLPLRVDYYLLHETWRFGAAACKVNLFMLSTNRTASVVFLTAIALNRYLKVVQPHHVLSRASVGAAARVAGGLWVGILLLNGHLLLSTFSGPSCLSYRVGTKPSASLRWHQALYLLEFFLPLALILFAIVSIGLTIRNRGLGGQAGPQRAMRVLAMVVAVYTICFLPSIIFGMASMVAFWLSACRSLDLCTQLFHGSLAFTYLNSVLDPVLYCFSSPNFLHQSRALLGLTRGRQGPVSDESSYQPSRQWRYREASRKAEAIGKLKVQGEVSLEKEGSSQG

CCCCC/C=C\C[C@H](O)/C=C/C=C\C=C\C(=O)CCCC(=O)O
IC50 (Oxoeicosanoid receptor 1 [1]): 500 nM

CCCCCCc1c(C(=O)C[C@H](C)CC(=O)O)c2cc(Cl)ccc2n1C
Tmax [2]: 1 h
Cmax [3]: 36 µM
concentration at 1 h [4]: 36 µM
concentration at 8 h [5]: 1.6 µM
AUC(0-t) at 24 h [6]: 100 µM·h
half-life [7]: 1.6 h

C[C@@H](CC(=O)O)CC(=O)c1c([C@@H](O)CCCCCc2ccccc2)n(C)c2ccc(Cl)cc12
IC50 (Oxoeicosanoid receptor 1 [8]): 120 nM

CC(CC(=O)O)CC(=O)n1c(CCCCCCc2ccccc2)cc2ccc(Cl)cc21 (centres undefined)
IC50 (Oxoeicosanoid receptor 1 [8]): 12 nM

CC(CC(=O)O)CC(=O)c1c(CCCCCC(F)(F)F)n(C)c2ccc(Cl)cc12 (centres undefined)
IC50 (Oxoeicosanoid receptor 1 [8]): 38 nM

CC(CC(=O)O)CC(=O)n1c(CCCc2ccccc2)cc2ccc(Cl)cc21 (centres undefined)
IC50 (Oxoeicosanoid receptor 1 [8]): 210 nM

C[C@H](CC(=O)O)CC(=O)c1c([C@@H](O)CCCCCc2ccccc2)n(C)c2ccc(Cl)cc12
concentration at 168 h [9]: 0.2 µM
IC50 (Oxoeicosanoid receptor 1 [8]): 0.38 to 0.69 nM
concentration at 72 h [10]: 1.5 µM
Drug uptake [11]: Active

CC(CC(=O)O)CC(=O)c1c(C(O)CCCCCc2ccccc2)n(C)c2ccc(Cl)cc12 (centres undefined)
Drug uptake [11]: Active

C[C@H](CC(=O)O)CC(=O)c1c(CCCCCCc2ccccc2)n(C)c2ccc(Cl)cc12
Cmax [12]: 32 µM
half-life [13]: 2.8 h
AUC(0-t) at 24 h [14]: 26 µM·h
Cmax [15]: 35 µM
half-life [16]: 1.1 h
Cmax [17]: 18 µM
AUC(0-t) at 24 h [18]: 13 µM·h
AUC(0-t) at 24 h [19]: 169 µM·h
Tmax [2]: 1.3 h
AUC(0-t) at 24 h [20]: 171 µM·h
concentration at 24 h [21]: 1 µM
concentration at 168 h [9]: 0.04 µM
Cmax [22]: 4.5 µM
IC50 (Oxoeicosanoid receptor 1 [8]): 0.12 nM
AUC(0-t) at 24 h [23]: 78 µM·h
Cmax [3]: 106 µM
Drug metabolism [24]: Metabolite_Detected
Tmax [25]: 0.7 h
concentration at 72 h [10]: 0.16 µM
Drug uptake [11]: Active
Tmax [26]: 0.7 h
Tmax [27]: 1.2 h
half-life [28]: 0.9 h
Tmax [29]: 1.2 h
half-life [30]: 3.4 h
AUC(0-t) at 24 h [6]: 684 µM·h
Cmax [31]: 7.8 µM
Tmax [32]: 0.8 h
half-life [7]: 3.5 h
half-life [33]: 1.9 h

C[C@H](CC(=O)O)CC(=O)c1c([C@H](O)CCCCCc2ccccc2)n(C)c2ccc(Cl)cc12
IC50 (Oxoeicosanoid receptor 1 [8]): 260 nM

CC(CC(=O)O)CC(=O)n1c(CCCCc2ccccc2)cc2ccc(Cl)cc21 (centres undefined)
IC50 (Oxoeicosanoid receptor 1 [8]): 18 nM

C[C@@H](CC(=O)O)CC(=O)c1c(CCCCCCc2ccccc2)n(C)c2ccc(Cl)cc12
Cmax [12]: 79 µM
AUC(0-t) at 24 h [19]: 1080 µM·h
concentration at 24 h [21]: > 20 µM
Drug uptake [11]: Active
Drug metabolism [34]: Metabolite_Detected
half-life [30]: 9.3 h
Tmax [32]: 2.5 h

C[C@@H](CC(=O)O)CC(=O)c1c([C@H](O)CCCCCc2ccccc2)n(C)c2ccc(Cl)cc12
IC50 (Oxoeicosanoid receptor 1 [8]): 750 nM

CCCCCCc1cc2ccc(Cl)cc2n1C(=O)CC(C)CC(=O)O (racemic)
Tmax [2]: 0.9 h
Cmax [3]: 27 µM
concentration at 1 h [4]: > 25 µM
concentration at 8 h [5]: < 0.5 µM
AUC(0-t) at 24 h [6]: 55 µM·h
half-life [7]: 1.2 h

CCCCCCc1c(C(=O)CC(C)CC(=O)O)c2cc(Cl)ccc2n1C (racemic)
Tmax [2]: 0.6 h
IC50 (Oxoeicosanoid receptor 1 [8]): 17 to 26 nM
Cmax [3]: 121 µM
AUC(0-t) at 24 h [6]: 198 µM·h
half-life [7]: 0.7 h

CC(CC(=O)O)CC(=O)n1c(CCCCCc2ccccc2)cc2ccc(Cl)cc21 (racemic)
Tmax [2]: 2 h
IC50 (Oxoeicosanoid receptor 1 [8]): 2.1 nM
Cmax [3]: 55 µM
Drug metabolism [35]: Metabolite_Detected
AUC(0-t) at 24 h [6]: 294 µM·h
half-life [7]: 3 h

CC(CC(=O)O)CC(=O)c1c(CCCCCCc2ccccc2)n(C)c2ccc(Cl)cc12 (racemic)
Tmax [2]: 2.5 h
IC50 (Oxoeicosanoid receptor 1 [8]): 0.28 nM
Cmax [3]: 108 µM
AUC(0-t) at 24 h [6]: 1250 µM·h
Drug metabolism [36]: Metabolite_Detected
half-life [7]: 7.4 h
